For data set [1] the following is noted: rabbits, administered topically via ocular route; ref 25 (Yamamoto et al., 1989); cited from earlier work.
A short description of another data set: Pharmacokinetic study. The note with it: rabbit plasma, n = 3; for T max: 5 IU kg^−1, HPLC; for AUC0–12: 5 IU kg^−1, trapezoidal method, mean ± SD. In kind it is in vivo.
For data set [2], the system named is diabetic rabbits (streptozotocin). In words: In vivo anti-diabetic study. The arrangement: species or system rabbit. Conditions: at 4 h, subcutaneous injection, n = 3. Summed up: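 Male New Zealand albino rabbits (1.5–2.0 kg) made diabetic by intravenous streptozotocin (65 mg kg−1, in citrate buffer pH 5.0) given in the evening for three days. Baseline blood glucose was taken on day 1 after overnight fasting. Blood glucose was followed over time and expressed as % of initial level, n = 3 per group.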

The test system of data set [3] is New Zealand albino rabbits. Kind of data set: In vivo tolerance study. Conditions: rabbit eye, scale 0-3, n = 3. In short, it runs like this: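 Male New Zealand albino rabbits (1.5–2.0 kg) free of ocular inflammation, housed at 25 ± 2 °C, 75% RH, 12:12 h light cycle. Nine animals were split into three groups of three. […] Macroscopic signs were graded at 0.5, 4.0 and 16.0 h, and scores were summed into an overall irritation index.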

Setting [4] is: 0.5 h after single instillation of 50 μl.
Where [5] appears, read: 4.0 h after single instillation of 50 μl.
Setting [6] is: 16.0 h after single instillation of 50 μl.

On to insulin, for which the bioavailability entry in data set [1] is given as “less than 1%”.
For “Subcutaneous insulin injection: subcutaneous injection of human insulin solution”, in the data set “Pharmacokinetic study” (subcutaneous injection), the T max turned out to be 30 min and the “AUC0–12” value turned out to be 197.38 ± 2.76 µg·h/mL. For the same substance, the “drop in blood glucose level” value in data set [2] turned out to be 71.08 ± 3.24.
Insulin [Plain insulin solution]: in “Pharmacokinetic study” (ocular instillation), the T max is 19.8 min and the “AUC0–12” value was 1.87 ± 1.7 µg·h/mL. Also, in data set [3] (setting [4]), the Conjunctiva grade came to 0, the Cornea grade is listed as 0, the Discharge grade was 0 and the Lids grade amounted to 0. In addition, in data set [3] (setting [5]), the Conjunctiva grade is 0, the Cornea grade is 0, the Discharge grade is given as 1 and the Discomfort grade amounted to 0. In data set [3] (setting [5]), the Lids grade is given as 0. Also, in data set [3] (setting [6]), the Conjunctiva grade was 0, the Cornea grade was 0, the Discharge grade is 0 and the Discomfort grade is reported as 0. The same substance returned a Lids grade in data set [3] (setting [6]) of 0.

Values taken from PMC9058365 (RSC Advances, 2020).
